ASAP1 GAP inh = blocks human ASAP1-stimulated Arf1 GTP hydrolysis | GDP FP detection | inhibition, % at 16.5 µM | 0.19% of 360,000 active | AID 624377; in the data active = inhibition above about 25%
ARFGAP1 inh = inhibits rat ARF GTPase activating protein 1; Q62848; Arfgap1-stimulated ARF1 GTP hydrolysis, GDP FP detection; inhibition, % at 16.5 µM; 0.26% of 360,000 active;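 active = inhibition above a per-plate limit, mean inhibition of low control wells plus 3 SD, cut at about 25% in these data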
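Material: rat Arfgap1 GAP domain (His6, aa 1-136), purified enzyme. Also added: human ARF1(Δ1-17)-GTP substrate. Compound dosing: 16.5 µM single point, 1.26% DMSO. Timing: enzyme reaction 120 min at 25 °C after 20 min preincubation. Signal: GDP detection by fluorescence polarization. Read-out basis: percent inhibition of GAP-stimulated GDP formation, scaled between DMSO and no-Arfgap1 medians.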
Neddylation inh = cullin neddylation inhibition | P61081+Q13564 | AID 651699 | inhibition, % at 25 µM | TR-FRET cullin neddylation, biochemical | 0.58% of 360,000 active; in the data active = inhibition above about 36%
Target sequence (P61081 whole entry, looked up): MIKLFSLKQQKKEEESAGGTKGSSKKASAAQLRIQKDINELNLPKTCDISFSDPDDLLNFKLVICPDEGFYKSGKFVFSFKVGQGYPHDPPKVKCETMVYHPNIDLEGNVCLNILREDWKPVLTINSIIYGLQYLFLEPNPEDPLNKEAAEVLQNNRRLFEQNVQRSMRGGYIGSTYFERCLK
Target sequence (Q13564 whole entry, looked up): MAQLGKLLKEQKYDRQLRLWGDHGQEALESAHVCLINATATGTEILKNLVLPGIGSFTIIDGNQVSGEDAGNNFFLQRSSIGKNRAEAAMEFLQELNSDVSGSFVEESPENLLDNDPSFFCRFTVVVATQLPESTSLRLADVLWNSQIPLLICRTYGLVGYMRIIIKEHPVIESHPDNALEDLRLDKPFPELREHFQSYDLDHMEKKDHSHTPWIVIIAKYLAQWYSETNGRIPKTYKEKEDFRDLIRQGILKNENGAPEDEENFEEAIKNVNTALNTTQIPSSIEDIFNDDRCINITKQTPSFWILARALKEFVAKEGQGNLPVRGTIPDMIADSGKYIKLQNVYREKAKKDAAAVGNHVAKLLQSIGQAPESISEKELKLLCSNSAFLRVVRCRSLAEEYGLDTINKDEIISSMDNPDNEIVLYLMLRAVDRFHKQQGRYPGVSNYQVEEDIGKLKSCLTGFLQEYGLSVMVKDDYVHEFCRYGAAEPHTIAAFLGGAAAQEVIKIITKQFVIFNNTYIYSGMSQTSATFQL
H9c2 protect = protects H9c2 cardiomyocytes from peroxide injury | H2O2 injury protection, ATPLite, 2 h | protection from H2O2 cell death, % at 20 µM | 0.63% of 360,000 active | AID 588492;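 active = compounds giving at least 50% protection of heart cells from peroxide-induced death in the single-dose screen, raw or plate-pattern-corrected value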
A number is an active result; n = inactive; x = no result shown. Most compounds without a hit are left out; they make up all but 1.6% or so of the library.

SMILES	ASAP1 GAP inh	ARFGAP1 inh	Neddylation inh	H9c2 protect
O=C(CCc1nc2ccccc2c(=O)[nH]1)Nc1ccc(Cl)c(Cl)c1	n	n	n	59.5
COc1cc(-c2cnc3c(NC=O)cc(-c4cccc(NC(C)=O)c4)cn23)cc(OC)c1OC	n	n	n	54
COc1ccc(-c2oc3c(OC)c(OC)c(OC)c(O)c3c(=O)c2OC)cc1OC	n	n	n	72
CCOC(=O)N1CCC(c2cc(=O)n3[nH]cc(C(=O)OC)c3n2)CC1	n	n	n	n
CC(C)(C)OC(=O)N1CCCC(C(=O)Nc2cccc(C(=O)N3CCOCC3)c2)C1 (stereo not drawn)	n	n	n	n
CCOC(=O)CSc1nnc(CSc2nc3ccccc3c(=O)[nH]2)n1-c1ccccc1	n	n	n	51
COC(=O)COc1ccc2oc(=O)cc(-c3cc4ccccc4o3)c2c1	n	n	n	n
O=C1CCCCC1CCS(=O)(=O)NCc1ccccc1 (stereo not drawn)	n	n	x	x
CCc1cc(C(=O)N/N=C/c2ccc(O)cc2O)c2ccccc2n1	n	n	n	53
O=C(CCS(=O)(=O)c1ccccc1)Nc1nc(-c2ccccn2)cs1	n	n	n	51.4
Fc1ccc(NC(=S)Nc2ccc3nccnc3c2)cc1	n	n	n	62
Cc1ccccc1-n1c(=O)/c(=C\c2ccco2)s/c1=C(/C#N)C(=O)Nc1ccccc1	n	n	n	71
COc1cc(-c2cc(C(=O)Nc3ccccc3N3CCOCC3)c3ccccc3n2)cc(OC)c1OC	n	n	n	89
CCNC(=O)N1CCN(c2ccc(N3CCN(C(=O)NCC)[C@H](C)C3)c(C)c2)[C@@H](C)C1	n	n	x	x
CCn1cc(C2Nc3ccccc3C(=O)N2O)c(C)n1 (stereo not drawn)	n	n	n	n
COc1ccc(-c2cc(=O)c3c(O)cc(O)cc3o2)cc1	n	n	n	n
O=C(O)c1ccc2c(c1)S(=O)(=O)c1cc(N3CCN(c4cnccn4)CC3)ccc1C2=O	n	n	n	50
CCc1ccc(C(=O)CSc2nc3ccccc3c(=O)[nH]2)cc1	n	n	n	n
OCCN1CCN(c2ncnc3c2ncn3[C@H]2CN(Cc3cccnc3)C[C@@H](CO)O2)CC1	n	n	n	n
O=C(/C=C/c1ccccc1Cl)c1ccccc(=O)c1O	n	n	n	70
COc1ccc2c(c1)c(C)cc[n+]2Cc1ccccc1	n	n	43	n
Cc1ccccc1-c1ccc2c(c1)[C@@H]1C[C@H](N(C)CC3CCCCC3)[C@H]([C@H](C)O)CN1CC2	n	n	x	x
Cc1ccc(SCCn2nc(C(=O)O)c3ccccc3c2=O)cc1	n	n	n	n
COc1cccc(Nc2nc(-c3sc(N)nc3C)cs2)c1	n	n	n	63
O=C(CSc1ccc2ccccc2c1)NCCc1ccc(O)c(O)c1	n	n	n	80
SMILES	ASAP1 GAP inh	ARFGAP1 inh	Neddylation inh	H9c2 protect
COc1cccc(C(=O)Nc2ccc(-c3nc4ccccc4o3)c(O)c2)c1	n	n	n	n
Cc1ccc(O)c(C(=O)CC(=O)c2ccccc2Cl)c1	n	n	n	n
Cc1cc(/C=N/NC(=O)c2cccc(N(C)C)c2)c(C)n1-c1cc(C(=O)O)cc(C(=O)O)c1	x	x	39.5	n
Cc1[nH]n(-c2ccccc2)c(=O)c1/C=N/N1C(=O)c2ccc3c4c(ccc(c24)C1=O)CC3	n	n	n	65.2
CCOC(=O)N[C@@H](CC(C)C)C(=O)N1CCC[C@H]1C(=O)NCc1ccccc1	n	n	x	x
COc1cccc(-c2cnc3c(NC=O)cc(-c4cccc(NC(C)=O)c4)cn23)c1	n	n	n	64
COc1cc(-c2nnc(SCc3cc(=O)oc4cc(O)c(O)cc34)o2)cc(OC)c1OC	n	n	n	81
COc1ccc2sc(-c3ccc(SC)cc3)c(C#CC(C)(C)O)c2c1	n	n	n	n
CC(=O)Nc1ccc(/C=N/NC(=O)c2cc(-c3ccco3)nc3ccccc23)cc1	n	n	n	n
COc1ccc(/C=C/c2ccc(=O)n(Cc3ccccc3)n2)cc1	n	n	49	n
O=S(=O)(c1ccccc1)N1CCCc2nc(-c3ccccc3)ccc21	n	n	x	x
O=C(NCc1n[nH]c(=O)c2ccccc12)C1CC(=O)N(c2ccccc2)C1 (stereo not drawn)	n	n	n	67
Cc1ccc(C(=O)CC(=O)COc2ccc(Cl)cc2)cc1	n	n	n	72.1
COc1ccc(/C=C2\Oc3cc(OCC(=O)N4CCC(C(=O)O)CC4)ccc3C2=O)c(OC)c1	x	x	n	n
C=CCN1C(=O)c2n[nH]c(COC)c2C1c1cccc(C(F)(F)F)c1 (stereo not drawn)	n	n	x	x
